miR122 inh: miR-122 Renilla sensor signal increase in Huh7, primary screen, miR-122 inhibitor project, cell-based, single point, plate reader; 0.3% of 340,000 active; activation (reporter increase), % at 12.5 µM; Huh7 miR-122 Renilla luciferase sensor, 48 h; neutral wells = 0, positive control = 100;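 active = mean replicate activation score at least 90 and every replicate individually at or above 90; inconclusive = only one of the two criteria met; inactive = neither criterion met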;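 note: higher luciferase means less miR-122 activity so hits act as miR-122 inhibitors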
E-selectin induc: E-selectin induction in HUVECs, primary screen, imaging, HUVEC, immunofluorescence imaging, single point | activation, % at 7.58 µM | P16581 | 0.37% of 260,000 active | AID 686992, 2013 | normalized: neutral wells 0, TNF-alpha wells 100;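 active = mean E-selectin-positive cell signal at least 10% of the positive control, reached in at least 60% of replicates, without over 20% cell loss; inconclusive = no rule given, readout overlaps actives, possibly toxicity-flagged; inactive = the rest, including those meeting only one limit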
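System: HUVEC, human umbilical vein endothelial cells; quantity: 3,000 cells/well; buffer or medium: EGM-2 medium, gelatin-coated wells; dosing: single-point compound dose; detection: immunofluorescence imaging; evaluation: % PE-positive cells; benchmarks: TNF-alpha, DMSO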
F508del corr: F508del CFTR correction, initial screen, CFBE line, single point. CFBE cells, YFP halide quenching; stimulated with forskolin plus potentiator P3; % fluorescence drop versus neutral controls. activity (quench increase), % at 7.58 µM. 0.36% of 350,000 active;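 active = mean added fluorescence quench of at least 8% versus neutral control, with both replicates also reaching 8%; inconclusive = only one of the mean or replicate conditions met; inactive = mean below 8% and not both replicates reaching 8%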;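 note: cells transiently co-express mutant CFTR-F508del with the halide-sensitive YFP; corrector assay measuring rescue of mutant channel to the surface after 24 h compound exposure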
ERAP1 inh: human ERAP1 aminopeptidase inhibitors, primary screen, biochemical, single point, plate reader; AID 652197, 2013; recombinant ERAP1, Leu-AMC fluorescence, 60 min; inhibition, % at 10.7 µM; 0.15% of 340,000 active;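 active = mean replicate inhibition of at least 30%, or all replicates individually reaching that 30% level; inactive = mean below 30% and not every replicate reaching it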
Target sequence (Q9NZ08 whole entry, looked up): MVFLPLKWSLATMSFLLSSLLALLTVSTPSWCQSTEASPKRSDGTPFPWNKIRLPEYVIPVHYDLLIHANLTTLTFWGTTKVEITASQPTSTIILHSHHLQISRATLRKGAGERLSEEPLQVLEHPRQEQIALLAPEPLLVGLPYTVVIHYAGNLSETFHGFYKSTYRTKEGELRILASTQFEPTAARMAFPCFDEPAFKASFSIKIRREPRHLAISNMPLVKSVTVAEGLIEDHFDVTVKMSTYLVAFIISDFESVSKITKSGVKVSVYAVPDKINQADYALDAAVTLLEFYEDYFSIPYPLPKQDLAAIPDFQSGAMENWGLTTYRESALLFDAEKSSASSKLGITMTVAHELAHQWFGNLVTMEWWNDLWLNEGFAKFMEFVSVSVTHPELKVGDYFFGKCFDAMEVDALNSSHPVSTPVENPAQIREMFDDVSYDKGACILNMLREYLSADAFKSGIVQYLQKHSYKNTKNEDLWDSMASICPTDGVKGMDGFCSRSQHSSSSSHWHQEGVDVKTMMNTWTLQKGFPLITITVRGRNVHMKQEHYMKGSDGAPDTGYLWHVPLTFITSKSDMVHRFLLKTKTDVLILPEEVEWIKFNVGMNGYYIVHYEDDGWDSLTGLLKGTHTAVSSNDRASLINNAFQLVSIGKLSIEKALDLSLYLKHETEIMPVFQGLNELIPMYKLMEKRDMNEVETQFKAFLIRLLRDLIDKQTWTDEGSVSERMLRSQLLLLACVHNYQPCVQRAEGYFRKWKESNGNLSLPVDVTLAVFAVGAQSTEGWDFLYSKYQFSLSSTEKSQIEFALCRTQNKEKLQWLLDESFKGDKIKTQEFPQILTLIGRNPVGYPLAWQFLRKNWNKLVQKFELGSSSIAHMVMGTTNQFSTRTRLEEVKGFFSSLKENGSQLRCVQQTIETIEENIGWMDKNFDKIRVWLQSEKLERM
GSIS activator: GLuc luminescence reporter in INS-1E cells, primary screen for activators of glucose-dependent secretion of insulin. activation, % at 16.6 µM. 0.61% of 370,000 active. INS-1E GLuc reporter insulin secretion, 2-3 h. AID 743287, 2014;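 active = lowest replicate activation of at least 40%, so every replicate reaches that level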
DENV2 CPE rescue: inhibitors of DENV2 cytopathic effect, primary screen, cell-based, plate reader, single concentration; CPE inhibition, % at 9.99 µM; 1.7% of 350,000 active; DENV2-infected cells, cytopathic effect rescue; in the data active = CPE inhibition above about 20%, passing the limit was not always enough; inconclusive = no clear call, values can overlap the other calls; tested in BHK-21 cells
Large screens that a line does not name were inactive; ! = not active in a repeat. Compounds with a hit are over-represented: about 2.6% of the library has one in this group of screens.

CC(C)C1Cc2ccccc2-c2[nH]c(=S)[nH]c(=O)c21 (stereo unspecified)	DENV2 CPE rescue 72.2 (no result: GSIS activator)
O=C(CN1CCN(S(=O)(=O)c2ccc(F)c(Cl)c2)CC1)N1CCc2ccccc2C1	F508del corr 16 (no result: miR122 inh)
COc1ccc(-c2cc(C)no2)cc1S(=O)(=O)Nc1ccccc1	miR122 inh 119.7 (no result: E-selectin induc)
C/C=C/c1cnc2c(c1)C(=O)N([C@H](C)CO)C[C@@H](C)[C@@H](CN(C)C(=O)Nc1ccc(OC)cc1)O2	none
Cn1c(N)c(C(=O)CSc2nc3ccccc3n2-c2ccccc2)c(=O)n(C)c1=O	GSIS activator 63 (no result: E-selectin induc, F508del corr, ERAP1 inh, DENV2 CPE rescue)
C[C@H]1CCCCO[C@@H](CN(C)Cc2ccncc2)[C@@H](C)CN([C@@H](C)CO)C(=O)c2cc(NS(C)(=O)=O)ccc2O1	none
CCC(=O)N1[C@@H](CO)[C@@H](c2ccc(-c3ccccc3)cc2)[C@@H]1CN(C)C(C)=O	none (no result: ERAP1 inh)
C[C@@H]1CN([C@@H](C)CO)C(=O)c2cc(NS(=O)(=O)c3ccc(F)cc3)ccc2O[C@@H](C)CCCCO[C@@H]1CN(C)C(=O)c1ccccc1	none
C(=C\c1ccc(C2[C@@H]3CN(Cc4ccccn4)C[C@H]2N3)cc1)/c1ccccc1 (stereo partly specified)	none (no result: miR122 inh)
CCN1[C@@H]2c3ccc(-c4ccccc4OC)c(=O)n3C[C@@H]2[C@@H](CO)[C@@H]1C(=O)NCC1CC1	none
COc1ccc(CNC(=O)C(c2ccc(C)o2)N(Cc2cccs2)C(=O)Cc2cccs2)cc1 (stereo unspecified)	miR122 inh 158 (no result: E-selectin induc, F508del corr, ERAP1 inh, GSIS activator, DENV2 CPE rescue)
CCOc1ccc(CSC2=NCCN2)cc1Cl	miR122 inh 277 (no result: E-selectin induc, F508del corr, ERAP1 inh, GSIS activator, DENV2 CPE rescue)
NC(=O)CC(NC(=O)c1cccc(Br)c1)c1ccc(NC2CCN(Cc3ccccc3)CC2)c([N+](=O)[O-])c1 (stereo unspecified)	DENV2 CPE rescue 70 (no result: miR122 inh, ERAP1 inh)
CCOc1ccc(NC(=O)CNC(=O)c2ccc(OC)cc2)cc1	E-selectin induc 73.1 (no result: miR122 inh)
O=C(C1=C[C@H](c2ccc3c(c2)OCO3)C[C@H](OCCCCO)O1)N1CCN(Cc2ccc3c(c2)OCO3)CC1	DENV2 CPE rescue 44.1
CN(C)CCCNc1cc(O)c2ncccc2c1	DENV2 CPE rescue 56.8
COc1ccc(C=O)cc1Cn1cnc2c(cnn2C)c1=O	none (no result: miR122 inh)
Nc1c(/C=C2/C=CC(=O)C(O)=C2)c(=O)nc2sc(CC(=O)N3CCOCC3)nn12	DENV2 CPE rescue 30.8 (no result: miR122 inh, E-selectin induc)
CCOc1ccc(NN=C(C(=O)OC)C(=O)OC)c([N+](=O)[O-])c1	DENV2 CPE rescue 37 (no result: GSIS activator)
COCC(=O)Nc1ccc2c(c1)OC[C@@H](C)N(C(=O)c1ccncc1)C[C@@H](C)[C@H](OC)CN(C)C2=O	DENV2 CPE rescue 32.4
COc1ccc(Cl)cc1NC(=O)CN(C)C(=O)Cn1[nH]c(=O)c2ccccc2c1=O	DENV2 CPE rescue inconclusive
Cc1nn2c(NCc3ccccn3)cc(C(C)(C)C)nc2c1-c1ccccc1	none (no result: E-selectin induc)
CC(C)C(=O)Nc1ccc2c(c1)C(=O)N(C)[C@H]1CC[C@@H](CC(=O)NC3CCCC3)O[C@@H]1CO2	none
CN(C)C(=S)Nc1ccc([N+](=O)[O-])cc1	GSIS activator 68.4 (no result: E-selectin induc, F508del corr, ERAP1 inh, DENV2 CPE rescue)
COc1ccc(S(=O)(=O)N(C)C[C@H]2OCCCC[C@H](C)Oc3ccc(NS(=O)(=O)c4cn(C)cn4)cc3C(=O)N([C@H](C)CO)C[C@H]2C)cc1	none (no result: E-selectin induc)
F[B-](F)(F)COc1ccccc1	GSIS activator 88, DENV2 CPE rescue 36 (no result: E-selectin induc)
C[C@@H]1CN([C@@H](C)CO)S(=O)(=O)c2ccc(/C=C/c3ccccc3)cc2O[C@@H]1CN(C)C(=O)NC1CCCC1	none
O=C(Cc1ccccc1)N[C@H]1C=C[C@H](CC(=O)N2CCOCC2)O[C@@H]1CO	none (no result: miR122 inh)
O=C(CCN1CCOCC1)N/N=C/c1cc([N+](=O)[O-])ccc1OC(F)F	DENV2 CPE rescue 21.5 (no result: E-selectin induc)
COc1ccccc1NS(=O)(=O)c1cc(-c2cc(C)no2)ccc1OC	DENV2 CPE rescue inconclusive
Cc1ccc(S(=O)(=O)Nc2ccc3c(c2)C(=O)N([C@@H](C)CO)C[C@@H](C)[C@@H](CN(C)Cc2ccccc2)OCCCC[C@H](C)O3)cc1	none (no result: E-selectin induc, ERAP1 inh)
CCCNC(=O)N1C[C@@H](O)COC[C@H]2O[C@H](CC(=O)N3CCCCC3)CC[C@@H]21	none
CCC(C)C(=O)OC1CCC=C2C=CC(C)C(CCC3CC(O)CC(=O)O3)C21 (stereo unspecified)	none (no result: miR122 inh, GSIS activator)
COc1ccc(NC(=O)c2cc(-c3cccs3)on2)c(OC)c1	E-selectin induc 60
CS(=O)(=O)N1C[C@H](O)COC[C@H]2O[C@@H](CC(=O)NCc3ccccc3)CC[C@@H]21	none
CC(C)NC(=O)N(C)C[C@H]1OCc2cnnn2CCCC(=O)N([C@H](C)CO)C[C@@H]1C	DENV2 CPE rescue 91.8!
COc1ccccc1CN1C[C@@H]2N[C@H](C1)C2c1ccc(/C=C/c2ccccc2)cc1 (stereo partly specified)	none (no result: miR122 inh)
O=C(C1CCOCC1)N1CC(=O)N2[C@H](CO)[C@H](c3ccc(C#CC4CCCC4)cc3)[C@H]2C1	none (no result: miR122 inh)
CCCCn1c(N)c(N(CCOC)C(=O)c2cc(-c3ccc(OC)c(OC)c3)nc3ccccc23)c(=O)[nH]c1=O	ERAP1 inh 37 (no result: miR122 inh)
COc1ccc(NC(=O)N(C)C[C@H]2OCCCC[C@H](C)Oc3ccc(NS(=O)(=O)c4cn(C)cn4)cc3C(=O)N([C@H](C)CO)C[C@@H]2C)cc1	DENV2 CPE rescue 25!
CCCn1c(NC(=O)c2cccc(C)c2C)nc2ccccc21	miR122 inh 118 (no result: E-selectin induc, F508del corr, ERAP1 inh, GSIS activator, DENV2 CPE rescue)
CCCNC(=O)N[C@H]1CC[C@@H](CC(=O)NC2CCCCC2)O[C@@H]1CO	none (no result: miR122 inh)
CCNC(=O)C[C@@H]1CC[C@@H]2[C@H](COc3ccc(NC(=O)c4ccc(F)c(F)c4)cc3C(=O)N2C)O1	DENV2 CPE rescue 90.1
CCOc1cc(/C=N/n2cnnc2)ccc1O	none (no result: E-selectin induc)
COc1ccc(-c2cc(C)no2)cc1S(=O)(=O)Nc1cccc(C)c1	miR122 inh 117.3 (no result: E-selectin induc)
C[C@@H]1CN([C@H](C)CO)C(=O)c2cc(NS(=O)(=O)c3cn(C)cn3)ccc2O[C@H]1CN(C)Cc1ccccc1	DENV2 CPE rescue 20.8
O=C(C[C@H]1CC[C@@H]2[C@H](COC[C@@H](O)CN2Cc2cccc(F)c2)O1)NCCc1ccncc1	none

Screening data (PubChem)
